These results are taken from ChEMBL document CHEMBL1156371, “New polyoxygenated briarane diterpenoids, briaexcavatolides O-R, from the gorgonian Briareum excavatum” (2001).

SMILES strings stand for the structures. In brackets after ≈: the same amount, converted by molar mass. Activity calls are given as the source filed them. The rule behind the calls is not given here.

Common to all, as to assay type: functional
For one assay, the system named is A549. The assay is described as follows: Cytotoxicity against human A549 cells by MTT assay. The method in brief:
(§1)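 Colorimetric read-out using a modified MTT [3-(4,5-dimethylthiazol-2-yl)-2,5-diphenyltetrazolium bromide] method, following previously described procedures.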

The test system of another assay is HT-29. The assay can be described thus: Cytotoxicity against human HT-29 cells by MTT assay. The gist of the method:
as §1
(Tetrazolium assays rely on reduction of a dye to a coloured formazan, in cell work by metabolically active cells.)

A further assay has as its system P388. The assay can be described thus: Cytotoxicity against mouse P388 cells by MTT assay. The gist of the method: as §1
Where [1] appears, read: read-out: ED50 (the source's name).

In the case of `CCCC(=O)O[C@@H]1/C(C)=C\[C@@H]2OC(=O)[C@@]3(C)O[C@]23[C@@H](OC(C)=O)[C@H]2[C@@H](C)[C@@H](O)C[C@H](OC(C)=O)[C@]2(C)[C@@H](OC(C)=O)[C@H]1O` [BRIAEXCAVATOLIDE P], the EC50 in the assay with A549 (setting [1]) was determined as 4.8 µg/mL (≈ 7.86 µM); with HT-29 (setting [1]) it was 3.1 µg/mL (≈ 5.08 µM); in the assay on P388 (setting [1]), 0.9 µg/mL (≈ 1.47 µM).
Consider `CCCC(=O)O[C@@H]1/C(C)=C\[C@@H]2OC(=O)[C@@]3(C)O[C@]23[C@@H](OC(C)=O)[C@H]2[C@@H](C)[C@@H](O)C[C@H](OC(C)=O)[C@]2(C)[C@@H](O)[C@H]1OC(C)=O`, for which the result in the assay on A549, with HT-29 and in the assay on P388 was inactive.
For `CCCCCCCC(=O)O[C@H]1C[C@H](OC(C)=O)[C@@]2(C)[C@H]([C@H]1C)[C@H](OC(C)=O)[C@]13O[C@]1(C)C(=O)O[C@H]3/C=C(/C)C[C@H](OC(=O)CCC)[C@@H]2OC(C)=O`, the outcome with A549, in the assay on HT-29 and in the assay with P388 was inactive.
On to `CCCC(=O)O[C@@H]1/C(C)=C\[C@@H]2OC(=O)[C@@]3(C)O[C@]23[C@@H](OC(C)=O)[C@H]2[C@@H](C)[C@@H](OC(C)=O)C[C@H](OC(C)=O)[C@]2(C)[C@@H](OC(C)=O)[C@H]1O`, for which the outcome with A549, in the assay with HT-29 and in the assay with P388 was inactive.
